Experimental data taken from ChEMBL document CHEMBL5705886, “GSK1070916, a potent Aurora B/C kinase inhibitor with broad antitumor activity in tissue culture cells and human tumor xenograft models” (Mol Cancer Ther, 2009).
Activity calls are given as the source filed them. The rule behind the calls is not given here.

Assays:
[1] = molecular target: Aurora kinase B (Homo sapiens) (UniProt Q96GD4)
U2OS = test: Antiproliferative activity against human U2OS cells assessed as inhibition of cell viability measured for 6 to 7 days by cell titer glo assay; type: functional, cell-based
[2] = Toxicity in SCID nude mouse xenografted with human NCI-H460 cells assessed as body weight loss at 25 to 100 mg/kg, ip administered once daily for 5 consecutive days with 2 days off scheduled for 3 cycles measured upto 60 days relative to control; type: organism-based; conditions: in vivo, 1440 h, dose 25-100 mg/kg, time < 60 day
OCI-LY19 = test: Antiproliferative activity against human OCILY19 cells assessed as inhibition of cell viability measured for 6 to 7 days by cell titer glo assay; type: functional, cell-based
Procedure, shortened: (§1)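 Cells seeded in recommended growth medium, held overnight at 37°C in 5% CO2, then exposed to serial dilutions of inhibitor for 6–7 d. A time-zero plate was read with CellTiter-Glo at dosing. Luminescent viability read at the end. No-cell wells subtracted as background, data expressed as percent of DMSO control.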

[3] = Antiproliferative activity against human CEM/C1 cells assessed as inhibition of cell viability measured for 6 to 7 days by cell titer glo assay; type: functional, cell-based
Procedure, shortened: (§2)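 Tumor lines plated in recommended growth media, overnight at 37°C, 5% CO2, then given serial dilutions; a T=0 plate read with CellTiter-Glo at dosing. After 6–7 d of exposure, viability read by CellTiter-Glo luminescence. No-cell wells subtracted, data expressed as % of DMSO control.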

Rec1 = test: Antiproliferative activity against human REC1 cells assessed as inhibition of cell viability measured for 6 to 7 days by cell titer glo assay; type: functional, cell-based
Procedure, shortened: as §1

COLO-320-HSR = test: Antiproliferative activity against human COLO 320HSR cells assessed as inhibition of cell viability measured for 6 to 7 days by cell titer glo assay; type: functional, cell-based
Procedure, shortened: as §2

COLO 205 = test: Induction of apoptosis in human COLO 205 cells assessed as PARP cleavage at 10 nmol/L incubated for 24 hrs by Western blot analysis; type: functional, cell-based
SW48 = test: Antiproliferative activity against human SW48 cells assessed as inhibition of cell viability measured for 6 to 7 days by cell titer glo assay; type: functional, cell-based
Procedure, shortened: as §1

HEC-1B cell line = test: Antiproliferative activity against human HEC-1B cell line assessed as inhibition of cell viability measured for 6 to 7 days by cell titer glo assay; type: functional, cell-based
Procedure, shortened: as §2

NCI-H157 = test: Antiproliferative activity against human NCI-H157 cells assessed as inhibition of cell viability measured for 6 to 7 days by cell titer glo assay; type: functional, cell-based
Procedure, shortened: (§3)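 Cells seeded in recommended growth medium, incubated overnight at 37°C in 5% CO2, then exposed to serial dilutions of inhibitor for 6–7 d. A parallel plate was read with CellTiter-Glo at compound addition as a T=0 value. The luminescent viability readout had no-cell background subtracted and was expressed as % of DMSO control.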

SUP-B15 = test: Antiproliferative activity against human SUP-B15 cells assessed as inhibition of cell viability measured for 6 to 7 days by cell titer glo assay; type: functional, cell-based
Procedure, shortened: as §1

[4] = Antiproliferative activity against human CRO-AP5 cells assessed as inhibition of cell viability measured for 6 to 7 days by cell titer glo assay; type: functional, cell-based
Procedure, shortened: as §2

JIYOYE = test: Antiproliferative activity against human JIYOYE cells assessed as inhibition of cell viability measured for 6 to 7 days by cell titer glo assay; type: functional, cell-based
Procedure, shortened: as §3

NCI-H1299 = test: Antiproliferative activity against human NCI-H1299 cells assessed as inhibition of cell viability measured for 6 to 7 days by cell titer glo assay; type: functional, cell-based
Procedure, shortened: as §3

SW1417 = test: Antiproliferative activity against human SW1417 cells assessed as inhibition of cell viability measured for 6 to 7 days by cell titer glo assay; type: functional, cell-based
Procedure, shortened: as §1

MDA-MB-231 = test: Antiproliferative activity against human MDA-MB-231 cells assessed as inhibition of cell viability measured for 6 to 7 days by cell titer glo assay; type: functional, cell-based
Procedure, shortened: as §3

[5] = Antiproliferative activity against human BC-2 cells assessed as inhibition of cell viability measured for 6 to 7 days by cell titer glo assay; type: functional, cell-based
Procedure, shortened: as §2

Daudi = test: Antiproliferative activity against human Daudi cells assessed as inhibition of cell viability measured for 6 to 7 days by cell titer glo assay; type: functional, cell-based
Procedure, shortened: as §2

SK-BR-3 = test: Antiproliferative activity against human SK-BR-3 cells assessed as inhibition of cell viability measured for 6 to 7 days by cell titer glo assay; type: functional, cell-based
Procedure, shortened: as §1

[6] = Antiproliferative activity against human MJ cells assessed as inhibition of cell viability measured for 6 to 7 days by cell titer glo assay; type: functional, cell-based
Procedure, shortened: as §3

COLO 201 = test: Antiproliferative activity against human COLO201 cells assessed as inhibition of cell viability measured for 6 to 7 days by cell titer glo assay; type: functional, cell-based
Procedure, shortened: as §2

[7] = Antiproliferative activity against human Hs 445 cells assessed as inhibition of cell viability measured for 6 to 7 days by cell titer glo assay; type: functional, cell-based
Procedure, shortened: as §3

[8] = Toxicity in SCID nude mouse xenografted with human HL-60 cells assessed as body weight loss at 100 mg/kg, ip administered once daily for 5 consecutive days with 2 days off scheduled for 2 cycles measured upto 60 days; type: organism-based; conditions: in vivo, 1440 h, time < 60 day
DB = test: Antiproliferative activity against human DB cells assessed as inhibition of cell viability measured for 6 to 7 days by cell titer glo assay; type: functional, cell-based
Procedure, shortened: as §2

GDM-1 = test: Antiproliferative activity against human GDM-1 cells assessed as inhibition of cell viability measured for 6 to 7 days by cell titer glo assay; type: functional, cell-based
Procedure, shortened: as §2

SK-MEL-28 = test: Antiproliferative activity against human SK-MEL-28 cells assessed as inhibition of cell viability measured for 6 to 7 days by cell titer glo assay; type: functional, cell-based
Procedure, shortened: as §1

U-937 = test: Antiproliferative activity against human U-937 cells assessed as inhibition of cell viability measured for 6 to 7 days by cell titer glo assay; type: functional, cell-based
ASPC1 = test: Antiproliferative activity against human ASPC1 cells assessed as inhibition of cell viability measured for 6 to 7 days by cell titer glo assay; type: functional, cell-based
Procedure, shortened: as §2

ARH-77 = test: Antiproliferative activity against human ARH-77 cells assessed as inhibition of cell viability measured for 6 to 7 days by cell titer glo assay; type: functional, cell-based
Procedure, shortened: as §2

MOLT-16 = test: Antiproliferative activity against human MOLT-16 cells assessed as inhibition of cell viability measured for 6 to 7 days by cell titer glo assay; type: functional, cell-based
Procedure, shortened: as §3

RPMI-8226 = test: Antiproliferative activity against human RPMI-8226 cells assessed as inhibition of cell viability measured for 6 to 7 days by cell titer glo assay; type: functional, cell-based
Procedure, shortened: as §1

Chain of Aurora kinase B (Homo sapiens) (Q96GD4 whole entry): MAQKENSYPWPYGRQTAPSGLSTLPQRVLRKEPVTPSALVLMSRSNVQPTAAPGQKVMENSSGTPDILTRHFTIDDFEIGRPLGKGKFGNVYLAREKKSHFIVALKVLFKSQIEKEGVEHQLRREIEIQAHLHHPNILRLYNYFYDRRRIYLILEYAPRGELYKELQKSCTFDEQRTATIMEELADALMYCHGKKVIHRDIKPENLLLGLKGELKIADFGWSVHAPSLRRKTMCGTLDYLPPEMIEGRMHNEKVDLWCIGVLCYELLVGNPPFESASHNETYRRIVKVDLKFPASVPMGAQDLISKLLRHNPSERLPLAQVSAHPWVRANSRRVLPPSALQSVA

Compound: CCn1cc(-c2ccnc3[nH]c(-c4cccc(CN(C)C)c4)cc23)c(-c2ccc(NC(=O)N(C)C)cc2)n1 [GSK-1070916]
- T1/2 [1]: > 8 h
- EC50 (U2OS): 34 nM
- Activity [2]: < 15%
- EC50 (OCI-LY19): 4 nM
- EC50 [3]: 6 nM
- EC50 (Rec1): 77 nM
- EC50 (COLO-320-HSR): 92 nM
- Activity (COLO 205): Active
- EC50 (SW48): 2 nM
- EC50 (HEC-1B cell line): 4 nM
- EC50 (NCI-H157): 8 nM
- EC50 (SUP-B15): 2 nM
- EC50 [4]: 3 nM
- EC50 (JIYOYE): 5 nM
- EC50 (NCI-H1299): 23 nM
- EC50 (SW1417): 19 nM
- EC50 (MDA-MB-231): 11 nM
- EC50 [5]: 75 nM
- EC50 (Daudi): 5 nM
- EC50 (SK-BR-3): 4 nM
- EC50 [6]: 7 nM
- EC50 (COLO 201): 2 nM
- EC50 [7]: 5 nM
- Activity [8]: Toxic
- EC50 (DB): 11 nM
- EC50 (GDM-1): 21 nM
- EC50 (SK-MEL-28): 7 nM
- EC50 (U-937): 5 nM
- EC50 (ASPC1): 2 nM
- EC50 (ARH-77): 15 nM
- EC50 (MOLT-16): 3 nM
- EC50 (RPMI-8226): 11 nM
